Data as given in PubChem BioAssay AID720702 (The Scripps Research Institute Molecular Screening Center, 2013).
Several values for one entry are separate records, joined by “and”; a condition that tells them apart may be missing. Equal values may be shown once. Hit rate of the full screen: of about 370,000 compounds, about 1,200 (0.32%) were called active. What follows is part of a selection rich in actives, with near analogues and random picks from the rest. Unmarked numbers belong to inactive results.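 How the source made its calls: active means inhibition above the mean of all tested compounds plus 3 SD, set per campaign (cut at about 25% in these data); inactive means the rest.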

What follows are molecules tested against Tyrosyl-DNA phosphodiesterase 2 (Homo sapiens) (UniProt O95551) (assay: human TDP2 enzyme inhibitors, primary screen, biochemical, epi absorbance, recombinant enzyme (AID 720702;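 further: 0% = DMSO with enzyme and 100% = buffer with substrate but no TDP2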)). Details: recombinant TDP2, T5PNP hydrolysis, p-nitrophenol absorbance 415 nm; at 12.8 µM; hits give high values.
Sequence of Tyrosyl-DNA phosphodiesterase 2 (Homo sapiens) (O95551 whole entry, looked up): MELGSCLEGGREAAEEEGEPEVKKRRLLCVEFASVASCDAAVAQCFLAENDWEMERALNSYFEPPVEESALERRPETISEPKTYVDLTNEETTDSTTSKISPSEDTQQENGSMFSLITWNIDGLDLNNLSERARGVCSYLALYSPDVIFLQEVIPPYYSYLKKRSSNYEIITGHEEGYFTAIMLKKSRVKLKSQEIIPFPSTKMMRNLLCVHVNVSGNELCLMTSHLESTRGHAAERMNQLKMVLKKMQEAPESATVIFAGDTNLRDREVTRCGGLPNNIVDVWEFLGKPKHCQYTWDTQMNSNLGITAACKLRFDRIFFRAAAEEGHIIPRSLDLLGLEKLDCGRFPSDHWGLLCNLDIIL
Procedure, shortened: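 System – recombinant human TDP2 · Amount – 120 nM TDP2 per well · Buffer or medium – Mg2+-containing Tris-HCl buffer, pH 7.5 · Reagent – T5PNP substrate, 5 mM · Dosing – 12.8 µM single point, 1% DMSO · Incubation – 2 h at 37 °C · Measured by – epi absorbance · Read-out basis – percent inhibition · Benchmarks – high control without enzyme, low control DMSO plus TDP2 · Repeats – singlicate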

SMILES | inhibition
O=C(COC(=O)Cc1c[nH]c2ccccc12)NCCc1ccccc1 | 24.9% (active)
COc1ccc(C(=O)OCCN2CCN(C3CN(Cc4cn(Cc5ccccc5F)nn4)S(=O)(=O)C3)CC2)cc1OC (centres undefined) | 11.2%
COC(=O)C1CN(Cc2cn(Cc3ccc(F)cc3)nn2)CCS(=O)(=O)N1Cc1ccc(Cl)cc1 (centres undefined) | -3.71%
Nc1nc(O)c(CC(=O)O)s1 | 27.2% (active)
O=C(Nc1nccs1)C1CCN(S(=O)(=O)c2ccc(Cl)c(C(F)(F)F)c2)CC1 | 1.48%
COc1ccc(-c2ccc3c(n2)CCCN3S(=O)(=O)c2ccc(C)cc2)cc1 | 4.76%
COc1cc(OC)cc(C(=O)OCC(=O)Nc2sccc2C(N)=O)c1 | 28.2% (active)
COc1ccc(/C=C2/C(=O)N(c3ccccc3)N=C2C)c(OC)c1 | 3.07%
Cc1ccsc1C(C(=O)NC1CCCCC1)N(C(=O)Cc1cccs1)C1CC1 (centres undefined) | -13.4%
COc1ccc(CSc2nnc(SCC(=O)Nc3ccccc3C(F)(F)F)s2)cc1 | -0.45%
COc1ccccc1C(=O)CSc1nnc(-c2ccccn2)n1-c1ccccc1 | -12.9%
COc1ccc(C2C(C#N)=C(N)Oc3n[nH]c(C)c32)cc1CN1CCN(c2ccc(F)cc2)CC1 (centres undefined) | 2.94%
CCCNC(=O)CCn1cc(-c2ccc(OC)cc2)nc1CCN | -1.08%
COc1ccc(C(=O)OCc2cc(=O)n3ccsc3n2)cc1F | -6.94%
Cc1ccccc1NC(=O)C(C)OC(=O)CCC(=O)N(CC(C)C)c1c(N)n(CC(C)C)c(=O)[nH]c1=O (centres undefined) | -3.56%
COc1cc(NC(=O)COC(=O)c2ccc([N+](=O)[O-])s2)cc(OC)c1OC | 31.6% (active)
Cc1cccc(C(=O)OCC(=O)Nc2sccc2C(N)=O)c1C | -12.7%
COc1ccccc1/C=N/N1CCN(Cc2ccccc2Cl)CC1 | -9.24%
Nc1ccc2nn(-c3ccc(Cl)cc3)nc2c1 | 30.9% (active)
Cc1ccc(S(=O)(=O)N2CCC(C(=O)NCCC3=CCCCC3)CC2)cc1C | 33.1% (active)
C=CCN(Cc1ccc2c(c1)OCO2)C(C#CC1CC1)C(C)(C)C (centres undefined) | 0.99%
COc1cc(NC(=O)COC(=O)c2cnc(C)cn2)c(C)cc1[N+](=O)[O-] | -5.59%
COc1ccccc1CN1CCN(Cc2cc(OC)c(OC)cc2OC)CC1 | 19%

SMILES | inhibition
O=C(CN1CCN(c2cccc(Cl)c2)CC1)Nc1ccc(S(=O)(=O)N2CCOCC2)cc1 | -4.18%
Clc1ccc(-n2c(COc3ccccc3)nnc2SCc2nc3ccccc3[nH]2)cc1 | -3.9%
CCN1C(=O)c2cccc3c(N)ccc1c23 | 30.9% (active)
COCCn1nnnc1C(c1cc2ccc(OC)cc2[nH]c1=O)N1CCc2ccccc2C1 (centres undefined) | 41.1% (active)
N#Cc1ccc(C(=O)Nc2nc(-c3cccs3)c(C(=O)C(F)(F)F)s2)cc1 | -0.4%
O=[N+]([O-])c1ccc(NS(=O)(=O)c2ccccc2)c(Cl)c1 | -17.4%
CC(=O)CCS(=O)(=O)c1ccc(C)c(C)c1 | -9.65%
CC1=C(C(=O)N(C(C)C)C(C)C)CC(CC(=O)NCCCCc2ccccc2)C(=O)N1CCC1=CCCCC1 (centres undefined) | -5.04%
CC1CCCC(NC(=O)c2cc(-c3ccncc3)nc3ccccc23)C1C (centres undefined) | 68.1% (active)
COc1ccc(S[C@]2(C(=O)N(C)C)CC(=O)N(c3ccc(OC)cc3)[C@@H]2c2ccc(OC)cc2)cc1 | -13.2%
CCOC(=O)Cn1c2c(n(-c3ccc(F)cc3)c1=O)C=C(c1ccccc1)[C@@H](C)C(C(=O)N(C)C1CCCCC1)=C2 | -5.6%
CCOC(=O)C1CCN(C(=O)C(C)(C)NC(=O)Nc2ccccc2Cl)CC1 | 1.3%
CCc1ccccc1NC(=S)Nc1cc(OC)c(NC(=O)C(C)C)cc1OC | 39.9% (active)
CCCN(CCC)c1c([N+](=O)[O-])c(=O)oc2ccccc12 | 6.98%
COc1ccc(-c2[nH][nH]c(=O)c2NC(=O)c2ccc([N+](=O)[O-])cc2)cc1 | 19.5%
CC1=NN(C(=O)Cc2ccc(C)cc2)C(O)(c2cccnc2)C1 (centres undefined) | -0.61%
CCC(=O)Nc1ccc2nn(-c3ccc(F)cc3)nc2c1 | -12.3%
Cc1cc2nc3c(=O)[nH]c(=O)nc-3n(C[C@H](O)[C@H](O)[C@H](O)CO)c2cc1C | 3.4%
O=C(Cc1ccc(NC(=O)C2CCCN(C(=O)CCc3ccccc3)C2)cc1)Nc1ccc(C(=O)N2CCOCC2)cc1 (centres undefined) | -19.6%
CCOC(=O)c1nc(N)sc1C(=O)OCC | -14.1%
O=C(O)CCN(Cc1ccccc1)S(=O)(=O)c1c(Cl)cccc1Cl | 15.2%
COc1ccccc1C1CC(=O)n2c(nc(-c3ccccc3)c2-c2ccccc2)S1 (centres undefined) | -1.89%
CCN(CC)C(=O)[C@H]1C[C@H](CC(=O)NCC23CC4CC(CC(C4)C2)C3)C(=O)N2CCc3c([nH]c4cc(CCC(=O)N(C)C)ccc34)[C@]12C | -4.89%

SMILES | inhibition
Cn1nc(N)c2ncc(C(Cl)(Cl)Cl)nc21 | 33.9% (active)
Oc1c(C=Nc2cccc3nsnc23)ccc2ccccc12 | 59.5% (active)
C=CCn1c(P(C)(=O)O)nc2ccccc21 | 2.29% and 0.31%
O=C(CSc1nnc2c(n1)[nH]c1ccccc12)NC1CCCCC1 | -1.87%
CCCCNC(=O)C[C@@H]1C(=O)N(CCc2ccc(Cl)cc2)C2=CCCC[C@]21C(=O)OCC | 8.61%
COc1ccccc1NC(=O)C1CCCN(c2cc(C)nc3ncnn23)C1 (centres undefined) | 2.18%
CC(C)CCNC(=O)C1CCC(CNc2c(N3CCC(C)CC3)c(=O)c2=O)CC1 (centres undefined) | -1.37%
O=C1c2ccccc2-c2ncnc3c(N4CCOCC4)cc(N4CCOCC4)c1c23 | -13.8%
C=CCn1c(SCc2ccc(Cl)c(Cl)c2)nnc1C(CO)NC(=O)c1ccc(OC)cc1 (centres undefined) | -1.56%
CCCCCCCCc1c(O)nc(-n2[nH]c(C)c(CCO)c2=O)[nH]c1=O | 41.6% (active)
CCOC(=O)N1CCC(C(N)=O)CC1 | 4.66%
COc1ccc(-c2csc(Nc3ccc(O)cc3)n2)cc1 | 26.4% (active)
CCn1c(=O)n2n(c1=O)[C@@]1(C=C3CCCC[C@H]32)N=C(NC(=O)c2ccccc2)N(Cc2ccccc2)[C@H]1Cc1ccccc1 | 4.32%
O=C(Nc1cc(F)cc(F)c1)OC1CCC12CCC(c1ccccc1)CC2 (centres undefined) | 3%
Cc1cc(C)nc(SC2CCCCC2NS(=O)(=O)c2ccc(Cl)cc2)n1 (centres undefined) | 4.56%
COc1ccc(S(=O)(=O)N2CCOCC2)c(C)c1C | 0.48%
COC(=O)C1CN(CCc2ccccc2)CCS(=O)(=O)N1Cc1ccc(F)cc1 (centres undefined) | -8.99%
O=C(NCCCCO)C(F)(F)C(F)(F)C(F)(F)C(=O)NCCCCO | -4.23%
COC(=O)[C@@]12CCCCC3=C1N(CCC3)C(=O)[C@H]2CC(=O)NCc1cccc2ccccc12 | 15.1%
Cc1ccc(-n2c(SCC(=O)Nc3ccc(S(=O)(=O)Nc4nccs4)cc3)nnc2-c2ccncc2)cc1 | -0.21%
COC(=O)[C@]12C[C@H](CC(=O)NCc3cccs3)C(=O)N(CCc3ccc(OC)c(OC)c3)C1=C[C@H](C(C)C)O[C@@H]2C1CC1 | 3.66%
CCN(CC(=O)NCc1cccs1)c1nnnn1-c1ccccc1 | -4.19%
CCOC(=O)[C@]12CCCCC/C=C\1N(Cc1ccc(OC)cc1)C(=O)[C@H]2CC(=O)NCCCN1CCCC1=O | -4.43%

SMILES | inhibition
O=C(CN1C(=O)CSC1=O)N1CCCC(Nc2ccc(F)cc2)C1 (centres undefined) | -8.75%
CCN(CC)CCCC(C)n1c2nc(=O)[nH]c(=O)c-2nc2cc(Cl)ccc21 (centres undefined) | 24.6% (active)
C=CCn1c(N)c(C(=O)OCC(C)C)c2nc3ccccc3nc21 | 30.5% (active)
Cc1nc(CNc2ncnc3ccc(-c4ccc5c(c4)OCO5)cc23)cs1 | 0.28%
Cc1nc2c(C(=O)NCc3cccs3)cnn2c(C)c1Cc1ccc(F)cc1 | 6.37%
COc1ccc(S(=O)(=O)/N=C2\C=C(NS(=O)(=O)c3ccccc3)C(=O)c3ccccc32)cc1 | 36.1% (active)
Cc1ccc(OCCCCN2CCCCC2)c(Br)c1 | 5.22%
COc1ccc2c(c1)C(=O)Nc1cc(Cl)ccc1N2 | -17%
Cc1ccc(S(=O)(=O)/N=C2\C=C(NS(=O)(=O)c3ccc(C)cc3)C(=O)c3ccccc32)cc1 | 4.19%
Cc1ccc(C(=O)Nc2c(-c3ccccc3)[nH][nH]c2=O)cc1 | 44.4% (active)
CCOC(=O)c1ccc(NC(=O)c2c(N)n(C)c(=O)[nH]c2=O)cc1 | 3.07%
CC1(C)OC(=O)C(=CSc2ccc(C(C)(C)C)cc2)C(=O)O1 | -0.61%
O=C(OCC(=O)N1CCN(c2ccccc2)CC1)c1ccc([N+](=O)[O-])s1 | 31.9% (active)
O=C(NC1CCC1)c1ccc(C#CC2CC2)cn1 | 4.08%
CCCOc1ccc(Oc2c(Cl)cnn(Cc3cccc4ccccc34)c2=O)cc1 | -7.56%
COc1ccc(C2Nc3ccccc3C(=O)N2Cc2cccs2)cc1COc1c(C)cccc1C (centres undefined) | -6.88%
COC(=O)[C@]12C[C@H](CC(=O)NCCCN3CCCC3=O)C(=O)N(CCc3ccc(OC)c(OC)c3)C1=C[C@H](COCc1ccccc1)O[C@@H]2C | 5.78%
Cc1ccc(S(=O)(=O)N(CCCN(C)C)Cc2ccc3c(c2)OCO3)cc1 | 3.37%
Cc1cc(OCC(=O)Nc2nccs2)c2c(C)c(C)c(=O)oc2c1 | 0.03%
CC1CN(CCOc2ccccc2[N+](=O)[O-])CC(C)O1 (centres undefined) | 14%
